Data taken from ChEMBL document CHEMBL1156208, “Novel DNA-peptide interaction networks” (Bioorg Med Chem, 2010).
Active and inactive are the calls of the source. The rule behind the calls is not given here. Starred links: 1 amine or outer side, 2 acyl side, 3 side chain; linkers in the order of their positions; H or OH if unused. Non-standard residues stand in square brackets, D forms with d. Residues, ends and D or L forms follow the SMILES beside them. X1 = Cn1cc(N[*:1])cc1C(=O)[*:2]

Experiments:
Format in all cases: nucleic-acid assay
Nucleic Acid [1] = test: Binding affinity to 5^-GGAGAAAATACC-3^ sequence of [32P] labeled DNA at 2 uM after 120 mins by DNase1 foot printing
In short: (§1)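 5'-32P-labeled PCR duplexes (158-mer upper strand, 135-mer lower strand) were equilibrated with varying peptide concentrations in 5 mM sodium cacodylate, pH 6.5, at room temperature for 120 min. DNase I (final 0.009 unit/mL, limited to <30% digestion) was added for 10 min at 37 °C. Products were resolved on denaturing 8% polyacrylamide/8 M urea gels and band volumes integrated to give fractional saturation. Apparent K was taken as the peptide concentration at 50% saturation. Hill coefficient came from the slope of a least-squares Hill plot using at least six points.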

Nucleic Acid [2] = test: Binding affinity to 5^-TTTTCTCC-3^ sequence of [32P] labeled DNA at 2 uM after 120 mins by DNase1 foot printing; in short: as §1
Nucleic Acid [3] = test: Binding affinity to 13-mer DNA duplex U4A-L4T assessed as conformational change after 60 mins by circular dichroism
In short: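 CD spectra were recorded at 37 °C after 60 min incubation. Difference spectra were obtained by subtracting the duplex-alone and peptide-alone contributions.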

Nucleic Acid [4] = test: Binding affinity to 5^-TTTC-3^ sequence of [32P] labeled DNA at 2 uM after 120 mins by DNase1 foot printing; in short: as §1
Nucleic Acid [5] = test: Binding affinity to 5^-TTTTCTC-3^ sequence of [32P] labeled DNA at 2 uM after 120 mins by DNase1 foot printing; in short: as §1
Nucleic Acid [6] = test: Binding affinity to 5^-GAGAAAATACC-3^ sequence of [32P] labeled DNA at 2 uM after 120 mins by DNase1 foot printing; in short: as §1
Nucleic Acid [7] = test: Binding affinity to 5^-ATTTTCTCC-3^ sequence of [32P] labeled DNA at 2 uM after 120 mins by DNase1 foot printing; in short: as §1
Nucleic Acid [8] = test: Binding affinity to 5^-TTTCACA-3^ sequence of [32P] labeled DNA at 2 uM after 120 mins by DNase1 foot printing; in short: as §1

| Compound | Ka (Nucleic Acid [1]) [M⁻¹] | Ka (Nucleic Acid [2]) [M⁻¹] | Activity (Nucleic Acid [3]) | Ka (Nucleic Acid [4]) [M⁻¹] | Ka (Nucleic Acid [5]) [M⁻¹] | Ka (Nucleic Acid [6]) [M⁻¹] | Ka (Nucleic Acid [7]) [M⁻¹] | Ka (Nucleic Acid [8]) [M⁻¹] |
| --- | --- | --- | --- | --- | --- | --- | --- | --- |
| Cn1cc(NC(=O)c2cc(NC(=O)C(CCCCN)NC(=O)[C@H](CCCNC(=N)N)NC(=O)[C@@H]3C[C@@H](O)CN3C(=O)[C@@H](N)Cc3cnc[nH]3)cn2C)cc1C(=O)Nc1cc(C(=O)Nc2cc(C(=O)N[C@@H](CCCCN)C(=O)N[C@@H](CCCNC(=N)N)C(N)=O)n(C)c2)n(C)c1 (single isomer, unassigned) | 4.7e+06 | 3.6e+06 | Active | 1.4e+06 | – | – | – | – |
| Cn1cc(NC(=O)c2cc(NC(=O)[C@H](CCCCN)NC(=O)[C@H](CCCNC(=N)N)NC(=O)[C@@H]3CCCN3C(=O)[C@@H](N)Cc3cnc[nH]3)cn2C)cc1C(=O)Nc1cc(C(=O)Nc2cc(C(=O)N[C@@H](CCCCN)C(=O)N[C@@H](CCCNC(=N)N)C(N)=O)n(C)c2)n(C)c1 (H-HPRK[X1][X1][X1][X1]KR-NH2) | – | – | Dose-dependent effect | – | 3.4e+06 | 2.7e+06 | – | – |
| Cn1cc(NC(=O)c2cc(NC(=O)[C@H](CCCCN)NC(=O)[C@H](CCCNC(=N)N)NC(=O)[C@@H]3CCCN3C(=O)[C@@H](N)Cc3cnc[nH]3)cn2C)cc1C(=O)Nc1cc(C(=O)Nc2cc(C(=O)N[C@@H](CCCNC(=N)N)C(N)=O)n(C)c2)n(C)c1 | – | – | Active | – | – | – | 9.7e+06 | 8.4e+06 |
